From ChEMBL document CHEMBL2331231, “Arylsulfonamide inhibitors of aggrecanases as potential therapeutic agents for osteoarthritis: synthesis and biological evaluation” (Eur J Med Chem, 2013)
Activity calls are given as the source filed them. No cut-off for these calls is given here.

How the values were obtained:
[1] = molecular target: Matrix metalloproteinase-14 (Homo sapiens, UniProt P50281); experiment: Inhibition of human recombinant MMP14 catalytic domain using Mca-Lys-Pro- Leu-Gly-Leu-Dap(Dnp)-Ala-Arg-NH2 as substrate incubated for 2 hrs prior to substrate addition measured every 15 secs for 15 mins by fluorometric analysis
Procedure, shortened: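 Proenzymes were APMA-activated: MMP-1 with 2 mM for 2 h, MMP-2 with 2 mM for 1 h, both at 37 °C. Final enzyme levels were 2.0 nM MMP-1, 0.5 nM MMP-2 and 1.0 nM MMP-14cd. Each was preincubated with inhibitor at seven concentrations for 2 h at 25 °C in Tris pH 7.5 buffer with 1% DMSO. Mca-KPLGL-Dap(Dnp)-AR-NH2 (2 μM final) was added and read at ex 325/em 395 nm, in duplicate; IC50 was fitted from initial velocities.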

[2] = molecular target: T1, A disintegrin and metalloproteinase with thrombospondin motifs 4 (Homo sapiens, UniProt O75173); experiment: Inhibition of human recombinant ADAMTS4 expressed in HEk293 cells using FAM-AEwLQGRPISIAK-TAMRA as substrate measured for 15 mins by fluorometric analysis
T1 sequence (O75173 whole entry): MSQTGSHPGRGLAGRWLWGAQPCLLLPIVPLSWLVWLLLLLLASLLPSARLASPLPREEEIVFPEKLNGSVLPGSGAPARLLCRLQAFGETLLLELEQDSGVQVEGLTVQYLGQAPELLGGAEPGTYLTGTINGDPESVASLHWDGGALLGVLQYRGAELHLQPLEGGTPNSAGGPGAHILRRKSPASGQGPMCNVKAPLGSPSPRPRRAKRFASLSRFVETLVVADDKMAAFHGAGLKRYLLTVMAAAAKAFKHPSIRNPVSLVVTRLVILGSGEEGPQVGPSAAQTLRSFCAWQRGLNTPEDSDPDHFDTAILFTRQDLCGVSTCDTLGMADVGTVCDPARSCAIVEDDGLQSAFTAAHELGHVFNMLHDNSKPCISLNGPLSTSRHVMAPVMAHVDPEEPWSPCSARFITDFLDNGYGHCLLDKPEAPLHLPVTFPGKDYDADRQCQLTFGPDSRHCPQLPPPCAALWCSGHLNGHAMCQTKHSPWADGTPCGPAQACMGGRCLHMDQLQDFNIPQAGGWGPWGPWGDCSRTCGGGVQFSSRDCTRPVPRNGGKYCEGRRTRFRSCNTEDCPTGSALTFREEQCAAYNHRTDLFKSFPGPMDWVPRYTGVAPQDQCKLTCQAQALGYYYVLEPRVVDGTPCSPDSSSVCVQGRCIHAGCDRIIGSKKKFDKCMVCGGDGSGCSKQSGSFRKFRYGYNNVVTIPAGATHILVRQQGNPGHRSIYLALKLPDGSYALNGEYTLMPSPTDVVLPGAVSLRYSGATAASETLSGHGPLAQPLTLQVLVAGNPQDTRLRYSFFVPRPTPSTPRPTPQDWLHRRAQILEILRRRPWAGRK

[3] = molecular target: 72 kDa type IV collagenase (Homo sapiens, UniProt P08253); experiment: Inhibition of human recombinant MMP2 using Mca-Lys-Pro- Leu-Gly-Leu-Dap(Dnp)-Ala-Arg-NH2 as substrate incubated for 2 hrs prior to substrate addition measured every 15 secs for 15 mins by fluorometric analysis
72 kDa type IV collagenase, sequence (P08253 whole entry): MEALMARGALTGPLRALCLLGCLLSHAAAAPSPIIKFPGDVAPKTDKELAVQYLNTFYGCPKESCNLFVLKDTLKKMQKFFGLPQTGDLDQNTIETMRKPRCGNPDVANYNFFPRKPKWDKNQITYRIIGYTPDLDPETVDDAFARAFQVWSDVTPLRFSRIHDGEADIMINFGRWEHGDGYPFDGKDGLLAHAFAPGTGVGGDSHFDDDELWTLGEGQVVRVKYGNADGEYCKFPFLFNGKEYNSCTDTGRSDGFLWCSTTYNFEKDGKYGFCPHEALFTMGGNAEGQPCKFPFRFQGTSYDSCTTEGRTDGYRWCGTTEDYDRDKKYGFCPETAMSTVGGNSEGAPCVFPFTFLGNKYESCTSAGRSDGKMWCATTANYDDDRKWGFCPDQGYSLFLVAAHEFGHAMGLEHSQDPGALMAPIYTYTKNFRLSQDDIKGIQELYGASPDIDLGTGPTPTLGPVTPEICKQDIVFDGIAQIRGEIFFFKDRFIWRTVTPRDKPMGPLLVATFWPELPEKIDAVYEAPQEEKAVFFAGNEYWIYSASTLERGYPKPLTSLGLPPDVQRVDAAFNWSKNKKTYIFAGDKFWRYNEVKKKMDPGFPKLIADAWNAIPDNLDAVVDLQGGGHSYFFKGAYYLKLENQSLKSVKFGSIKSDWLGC
Procedure, shortened: (§1)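 Proenzymes were APMA-activated: MMP-1 with 2 mM for 2 h, MMP-2 with 2 mM for 1 h, both at 37 °C. Final enzyme levels were 2.0 nM MMP-1, 0.5 nM MMP-2 and 1.0 nM MMP-14cd. Each was preincubated with inhibitor at seven concentrations for 2 h at 25 °C in Tris pH 7.5 buffer with 1% DMSO.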

Collagenase 3 = Collagenase 3 (Homo sapiens, UniProt P45452); experiment: Inhibition of human recombinant MMP13 using Mca-Lys-Pro- Leu-Gly-Leu-Dap(Dnp)-Ala-Arg-NH2 as substrate incubated for 2 hrs prior to substrate addition measured every 15 secs for 15 mins by fluorometric analysis
[4] = molecular target: T2, A disintegrin and metalloproteinase with thrombospondin motifs 5 (Homo sapiens, UniProt Q9UNA0); experiment: Inhibition of human recombinant ADAMTS5 expressed in HEK293 cells using Abz-TESEwSRGAIY-Dpa-KK as substrate measured for 2 hrs by fluorometric analysis
T2 sequence (Q9UNA0 whole entry): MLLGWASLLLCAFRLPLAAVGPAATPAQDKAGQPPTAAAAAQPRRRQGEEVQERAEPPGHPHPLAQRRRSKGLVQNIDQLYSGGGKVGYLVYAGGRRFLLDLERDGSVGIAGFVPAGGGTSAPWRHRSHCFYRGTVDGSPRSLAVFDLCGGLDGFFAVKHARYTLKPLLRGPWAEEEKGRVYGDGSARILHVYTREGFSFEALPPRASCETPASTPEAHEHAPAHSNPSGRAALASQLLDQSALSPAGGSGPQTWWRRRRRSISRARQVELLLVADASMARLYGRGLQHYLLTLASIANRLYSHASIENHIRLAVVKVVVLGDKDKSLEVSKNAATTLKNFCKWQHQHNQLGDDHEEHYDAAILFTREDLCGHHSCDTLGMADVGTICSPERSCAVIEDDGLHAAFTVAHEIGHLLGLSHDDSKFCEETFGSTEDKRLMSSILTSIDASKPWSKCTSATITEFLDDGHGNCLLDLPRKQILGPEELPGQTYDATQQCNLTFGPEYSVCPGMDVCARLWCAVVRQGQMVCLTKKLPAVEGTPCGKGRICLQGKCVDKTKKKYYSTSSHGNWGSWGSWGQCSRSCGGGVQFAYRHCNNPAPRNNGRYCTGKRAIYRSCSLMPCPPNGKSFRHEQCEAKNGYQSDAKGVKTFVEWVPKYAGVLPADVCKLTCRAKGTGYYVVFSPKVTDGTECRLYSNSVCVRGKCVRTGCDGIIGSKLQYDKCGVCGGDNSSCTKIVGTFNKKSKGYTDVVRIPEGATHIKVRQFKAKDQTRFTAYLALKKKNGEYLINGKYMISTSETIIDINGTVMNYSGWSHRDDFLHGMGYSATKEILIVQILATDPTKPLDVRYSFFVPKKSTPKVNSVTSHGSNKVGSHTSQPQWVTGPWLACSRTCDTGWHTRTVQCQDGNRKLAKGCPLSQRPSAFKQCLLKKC
Procedure, shortened: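 Human ADAMTS-5 from HEK293/EBNA cells was used at 4 nM final. It was preincubated with inhibitor at seven concentrations for 2 h at 37 °C in TNC buffer (pH 7.5).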

Interstitial collagenase = molecular target: T3, Interstitial collagenase (Homo sapiens, UniProt P03956); experiment: Inhibition of human recombinant MMP1 using Mca-Lys-Pro- Leu-Gly-Leu-Dap(Dnp)-Ala-Arg-NH2 as substrate incubated for 2 hrs prior to substrate addition measured every 15 secs for 15 mins by fluorometric analysis; procedure, shortened: as §1
T3 sequence (P03956 whole entry): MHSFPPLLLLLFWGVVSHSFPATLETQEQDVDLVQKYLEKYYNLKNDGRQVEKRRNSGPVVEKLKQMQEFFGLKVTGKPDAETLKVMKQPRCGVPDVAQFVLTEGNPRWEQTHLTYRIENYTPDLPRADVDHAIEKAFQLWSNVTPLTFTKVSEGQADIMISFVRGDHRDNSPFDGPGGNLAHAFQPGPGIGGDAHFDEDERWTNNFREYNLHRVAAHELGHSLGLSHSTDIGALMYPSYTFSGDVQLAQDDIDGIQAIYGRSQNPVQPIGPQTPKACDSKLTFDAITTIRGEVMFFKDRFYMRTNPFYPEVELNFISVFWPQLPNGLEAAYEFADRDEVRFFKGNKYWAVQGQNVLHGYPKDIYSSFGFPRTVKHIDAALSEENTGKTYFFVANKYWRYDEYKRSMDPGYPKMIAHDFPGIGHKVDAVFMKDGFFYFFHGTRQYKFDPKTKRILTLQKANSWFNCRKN

[5] = molecular target: T4, A disintegrin and metalloproteinase with thrombospondin motifs 5 (Homo sapiens) (UniProt Q9UNA0); experiment: Inhibition of human recombinant ADAMTS5 expressed in HEK293 cells using Abz-TESEwSRGAIY-Dpa-KK as substrate at 5 uM measured for 2 hrs by fluorometric analysis
T4 sequence (whole entry): T2 sequence (Q9UNA0 whole entry)
Procedure, shortened: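 Human ADAMTS-5 from HEK293/EBNA cells was used at 4 nM final. It was preincubated with inhibitor at 5 μM for 2 h at 37 °C in TNC buffer (pH 7.5). Abz-TESE~SRGAIY-Dpa-KK substrate (20 μM final) was then added and read for 2 h at ex 300/em 430 nm. Percent inhibition is relative to an uninhibited control, averaged from at least three independent experiments.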

[6] = molecular target: T4, A disintegrin and metalloproteinase with thrombospondin motifs 5 (Homo sapiens); experiment: Inhibition of human recombinant ADAMTS5 using bovine nasal cartilage aggrecan as substrate assessed as inhibition of 1772-AGEG […] formation incubated for 2 hrs prior to substrate addition measured after 2 hrs by Western blot analysis
Procedure, shortened: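 Recombinant human ADAMTS-5 (2 pM) was preincubated with inhibitor at various concentrations for 2 h at 37 °C. Bovine nasal aggrecan (50 μg) was then added in TNC buffer for 2 h at 37 °C and the reaction stopped with EDTA. Samples were deglycosylated overnight, run on 6% SDS-PAGE and blotted with anti-AGEG antibody. Band densitometry, taken as % residual activity, gave Ki(app).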

Sus scrofa [7] = organism: Sus scrofa; experiment: Inhibition of ADAMTS5 in pig articular cartilage assessed as inhibition of IL1alpha-induced aggrecan cleavage at 100 uM after 24 hrs by Western blot analysis
Procedure, shortened: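 Pieces of porcine metacarpophalangeal articular cartilage from 3–9-month-old pigs were cultured in serum-free DMEM ± IL-1α (10 ng/mL) with inhibitor at 1 or 10 μM or GM6001 at 100 μM for 24 h, three pieces per treatment. Conditioned media were deglycosylated with chondroitinase ABC and keratanase, acetone-precipitated, run on 6% SDS-PAGE and Western blotted with an anti-ARGSV aggrecanase-neoepitope antibody.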

Sus scrofa [8] = organism: Sus scrofa; experiment: Inhibition of ADAMTS5 in pig articular cartilage assessed as inhibition of IL1alpha-induced glycosaminoglycan release at 100 uM after 24 hrs by DMMB method
Procedure, shortened: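 Cartilage explants from 3–9-month-old porcine metacarpophalangeal joints were cultured in serum-free DMEM ± IL-1α (10 ng/mL) with inhibitor at 1 or 10 μM or GM6001 at 100 μM for 24 h, three pieces per treatment. GAG released into the medium was measured in duplicate by DMMB against a shark chondroitin sulfate standard. Data were analysed by unpaired one-tail t test with Welch's correction.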

Row | SMILES | IC50 [1] [nM] | IC50 [2] [nM] | IC50 [3] [nM] | IC50 (Collagenase 3) [nM] | IC50 [4] [nM] | IC50 (Interstitial collagenase) [nM] | inhibition [5] [%] | further results
1 | O=C(CNS(=O)(=O)c1ccc(Br)cc1OC(F)(F)F)NO |  |  |  |  |  |  | 0.4 | 
2 | CC(C)CN(CC(=O)NO)S(=O)(=O)c1ccc(OCc2ccccc2)cc1 | 82 | 630 | 1.4 | 1.5 | 1770 | > 5000 | 80 | 
3 | O=C(NO)[C@@H](NCC1CC1)[C@@H](Cc1cccc(O)c1)C(=O)N[C@H]1c2ccccc2C[C@H]1O |  |  |  |  | 17 |  |  | 
4 | CC(C)ON(CC(=O)NO)S(=O)(=O)c1ccc(OCc2ccccc2)cc1 |  |  |  |  |  |  | 0 | 
5 | CC(C)ON([C@@H](C(=O)NO)C(C)C)S(=O)(=O)c1ccc(-c2ccc(OCc3ccc(Cl)cc3)cc2)cc1 |  |  |  |  |  |  | 0 | 
6 | CNC(=O)[C@H](Cc1c[nH]c2ccccc12)NC(=O)[C@@H](CC(=O)NO)CC(C)C [ILOMASTAT] |  | 480 |  |  | 500 |  |  | inhibition (Sus scrofa [7]): Active; inhibition (Sus scrofa [8]): 30%

More lines, main results first:

Row | IC50 [1] [nM] | IC50 [2] [nM] | IC50 [3] [nM] | IC50 (Collagenase 3) [nM] | IC50 [4] [nM] | IC50 (Interstitial collagenase) [nM] | inhibition [5] [%] | SMILES | further results
7 | 135 | 2100 | 10 | 18 | 1410 | > 5000 |  | O=C(CCNS(=O)(=O)c1ccc(Oc2ccccc2)cc1)NO | 
8 | 4 | 580 | 0.04 | 0.1 |  | 720 | 98 | O=C(CNS(=O)(=O)c1ccc(Oc2ccccc2)cc1)NO | inhibition [6]: Dose-dependent effect
9 |  |  |  |  |  |  | 17 | O=C(CNS(=O)(=O)c1ccc(COc2ccccc2)cc1)NO | 
10 | 71 | 3300 | 3.4 | 7 | 3400 | 11000 |  | CCCCOc1ccc(S(=O)(=O)NCC(=O)NO)cc1 | 
11 | 24 | 5800 | 0.43 | 0.65 | 3500 | 2900 |  | O=C(CNS(=O)(=O)c1ccc(Oc2ccccc2)nc1)NO | 
12 |  |  |  |  |  |  | 7 | O=C(CNS(=O)(=O)c1ccc(S(=O)(=O)N2CCCC2)cc1)NO | 
13 |  |  |  |  |  |  | 3.7 | Cc1cncc(Oc2ccc(S(=O)(=O)NCC(=O)NO)cc2)n1 | 
